pIC50, pKd: −log10 of the molar value. Calls of active or inactive are those of the source. No cut-off for these calls is given here.
Legend:
Ketohexokinase [1] = target: T1, Ketohexokinase (Homo sapiens, UniProt P50053); experiment: Binding affinity to full length recombinant human biotin-labeled KHK by SPR assay
T1 sequence (P50053 whole entry): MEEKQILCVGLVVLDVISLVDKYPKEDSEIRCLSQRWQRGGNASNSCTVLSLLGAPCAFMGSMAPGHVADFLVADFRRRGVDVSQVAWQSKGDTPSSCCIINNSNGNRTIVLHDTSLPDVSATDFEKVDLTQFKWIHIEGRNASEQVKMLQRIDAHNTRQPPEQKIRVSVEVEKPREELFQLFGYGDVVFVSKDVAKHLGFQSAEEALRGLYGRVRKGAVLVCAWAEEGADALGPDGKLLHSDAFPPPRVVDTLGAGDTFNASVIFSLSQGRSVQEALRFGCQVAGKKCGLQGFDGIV
Procedure, shortened: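 Full-length biotinylated KHK captured on a streptavidin sensor (7000-8000 RU). Run buffer was 50 mM HEPES pH 7.4, 150 mM NaCl, 0.01% P20, 500 µM TCEP, 3% DMSO at 25 °C. Eleven 2-fold concentrations from 300 µM top, stop-flow with 60 s association and ≥120 s dissociation. Data double-referenced and DMSO-corrected; KD by steady-state affinity fit, n=1.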

Ketohexokinase [2] = target: T1, Ketohexokinase; experiment: Inhibition of recombinant human N-terminal His-tagged KHK expressed in Escherichia coli BL21(DE3) using fructose as substrate incubated for 30 mins followed by ATP addition measured for 30 mins by pyruvate kinase-lactate dehydrogenase coupled enzyme assay; conditions: for pIC50: read-out: IC50
Procedure, shortened: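 Thrombin-cleaved (His-tag removed) human or rat KHK at 10 nM, preincubated 30 min at room temperature with compound (11-point series, 2.5% DMSO). Started with 0.2 mM ATP; NADH A340 read kinetically for 30 min. IC50 from nonlinear fit of percent inhibition; mean of replicates.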

[3] = target: T2, Ketohexokinase (Homo sapiens) (UniProt P50053); experiment: Inhibition of recombinant full length human His-tagged KHK expressed in Escherichia coli BL21(DE3) using at 240 uM by 1D NMR-STD spectroscopic method
T2 sequence (whole entry): T1 sequence (P50053 whole entry)
Procedure, shortened: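 Full-length His-tagged human KHK (tag retained) at 5 μM in 50 mM Tris-d, 100 mM NaCl, 2 mM TCEP-d, 5% glycerol-d, pH 7.5, 298 K. AMP-PMP at 240 μM served as positive control. Saturation-transfer difference NMR used 512 scans and 3 s Gaussian on/off-resonance saturation. Binding was called from positive difference signals, with ligands assigned against each fragment's 1D 1H reference spectrum.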

[4] = Apparent clearance in human liver microsomes; format: ADME, microsome; conditions: read-out: CLH(app)
[5] = Octanol/water partition coefficient, log D of the compound at pH 7.4 by shake-flask method; format: physicochemical
Procedure, shortened: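 LogD measured by shake-flask octanol:water partition at pH 7.4.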

Row | Compound | pKd (Ketohexokinase [1]) | pIC50 (Ketohexokinase [2]) | IC50 (Ketohexokinase [2]; read-out: pIC50 (converted)) | inhibition [3] | microsomal CLint [4] | logD [5]
1 | Oc1nc2ccccc2nc1C(F)(F)F | 4.36 | 4.00 | – | Active | – | –
2 | C[C@@]1(O)CCN(c2c(C#N)c(C(F)(F)F)nc3cc[nH]c23)C1 | – | 4.62 | – | – | < 8 µL/min/mg | 2.1
3 | CCc1cc2nc(C(F)(F)F)c(C#N)c(N3CCC(C)(O)C3)c2[nH]1 (racemic) | – | 5.83 | – | – | 103 µL/min/mg | 2.8

The next lines start with the values.

Row | pKd (Ketohexokinase [1]) | pIC50 (Ketohexokinase [2]) | IC50 (Ketohexokinase [2]; read-out: pIC50 (converted)) | inhibition [3] | microsomal CLint [4] | logD [5] | Compound
4 | 4.70 | 3.93 | 120 µM | Active | – | – | Cc1c[nH]c2ncnc(N3CCC[C@@H](CO)C3)c12
5 | – | 4.77 | – | – | – | – | N#Cc1c(C(F)(F)F)cc(N2CCN(CCO)CC2)nc1N1CCCC(CO)C1 (centres undefined)

— ChEMBL document CHEMBL4017511, “Discovery of Fragment-Derived Small Molecules for in Vivo Inhibition of Ketohexokinase (KHK)” (J Med Chem, 2017)
